Source: ChEMBL document CHEMBL1275602, “Daptomycin is effective for treatment of experimental endocarditis due to methicillin-resistant and glycopeptide-intermediate Staphylococcus epidermidis” (Antimicrob Agents Chemother, 2010)
≈ marks a conversion by molar mass, not a printed value. Calls of active or inactive are those of the source.

Legend:
[1] = tested on: Staphylococcus epidermidis; assay: Antimicrobial activity against methicillin-resistant Staphylococcus epidermidis 375 by broth microdilution method; assay type: functional
Method in brief: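 Broth microdilution in cation-adjusted Mueller-Hinton broth following CLSI procedures. MIC and MBC determined for each strain. For daptomycin the broth was adjusted to 50 μg/ml calcium.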

[2] = tested on: Staphylococcus epidermidis; assay: Antimicrobial activity against glycopeptide-intermediate Staphylococcus epidermidis NRS6 by broth microdilution method; assay type: functional
Method in brief: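 Broth microdilution in cation-adjusted Mueller-Hinton broth following CLSI procedures. MIC and MBC determined for each strain. For daptomycin the broth was adjusted to 50 μg/ml calcium. S. aureus ATCC 29213 served as the test control strain.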

[3] = tested on: Staphylococcus epidermidis; assay: Bacteriostatic activity against methicillin-resistant Staphylococcus epidermidis 375 at 0.5 times MIC after 24 hrs by time kill analysis; assay type: functional, organism-based
Method in brief: (§1)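 Time-kill in CAMHB. Overnight culture gave a final inoculum of 5 × 10^5 to 1 × 10^6 CFU/ml. […] Viable counts taken at 0, 4 and 24 h, with carryover removed by dilution. Bactericidal meant at least a 3-log10 CFU/ml fall at 24 h versus the inoculum. Run in duplicate.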

[4] = tested on: Staphylococcus epidermidis; assay: Bacteriostatic activity against glycopeptide-intermediate Staphylococcus epidermidis NRS6 at 0.5 times MIC after 24 hrs by time kill analysis; assay type: functional, organism-based; method in brief: as §1
[5] = tested on: Staphylococcus epidermidis; assay: Bactericidal activity against glycopeptide-intermediate Staphylococcus epidermidis NRS6 assessed as reduction in bacterial CFU at 2 times MIC after 24 hrs by time kill analysis; assay type: functional
[6] = tested on: Staphylococcus epidermidis; assay: Antimicrobial activity against methicillin-resistant Staphylococcus epidermidis 375 in acute infective endocarditis rabbit model assessed as sterile vegetation level at 15 mg/kg, iv administered every 12 hrs measured after 48 hrs; assay type: functional
Method in brief: (§2)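 New Zealand White rabbits (2 kg) with catheter-induced aortic valve endocarditis. Infected i.v. 48 h after catheter placement with 1 ml of about 1 × 10^9 CFU/ml. Bacteremia confirmed before therapy. Computer-controlled infusion via the vena cava simulated human PK for 48 h. Killed after 6 further half-lives. Vegetations cultured as log10 CFU/g; sterile meant no growth after one week. 15–17 animals per arm.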

[7] = tested on: Staphylococcus epidermidis; assay: Antimicrobial activity against methicillin-resistant Staphylococcus epidermidis 375 in acute infective endocarditis rabbit model assessed as sterile vegetation level at 15 mg/kg, iv administered every 6 hrs measured after 48 hrs; assay type: functional; method in brief: as §2
[8] = tested on: Staphylococcus epidermidis; assay: Antimicrobial activity against glycopeptide-intermediate Staphylococcus epidermidis NRS6 in acute infective endocarditis rabbit model assessed as sterile vegetation level at 15 mg/kg administered every 12 hrs, iv measured after 48 hrs; assay type: functional; method in brief: as §2
[9] = tested on: Staphylococcus epidermidis; assay: Antimicrobial activity against methicillin-resistant Staphylococcus epidermidis 375 in acute infective endocarditis rabbit model assessed as bacterial titer per gram of vegetation at 15 mg/kg administered every 12 hrs, iv measured after 48 hrs; assay type: functional; method in brief: as §2
[10] = tested on: Staphylococcus epidermidis; assay: Antimicrobial activity against glycopeptide-intermediate Staphylococcus epidermidis NRS6 in acute infective endocarditis rabbit model assessed as bacterial titer per gram of vegetation at 15 mg/kg administered every 12 hrs, iv measured after 48 hrs; assay type: functional; method in brief: as §2
[11] = tested on: Staphylococcus epidermidis; assay: Antimicrobial activity against methicillin-resistant Staphylococcus epidermidis 375 in acute infective endocarditis rabbit model assessed as bacterial titer per gram of vegetation at 15 mg/kg administered every 6 hrs, iv measured after 48 hrs; assay type: functional; method in brief: as §2
[12] = tested on: Staphylococcus epidermidis; assay: Bacteriostatic activity against methicillin-resistant Staphylococcus epidermidis 375 at MIC after 24 hrs by time kill analysis; assay type: functional, organism-based; method in brief: as §1
[13] = tested on: Staphylococcus epidermidis; assay: Bacteriostatic activity against glycopeptide-intermediate Staphylococcus epidermidis NRS6 at MIC after 24 hrs by time kill analysis; assay type: functional, organism-based; method in brief: as §1
[14] = tested on: Staphylococcus epidermidis; assay: Bacteriostatic activity against methicillin-resistant Staphylococcus epidermidis 375 at 2 times MIC after 24 hrs by time kill analysis; assay type: functional, organism-based; method in brief: as §1
[15] = tested on: Staphylococcus epidermidis; assay: Bacteriostatic activity against glycopeptide-intermediate Staphylococcus epidermidis NRS6 at 2 times MIC after 24 hrs by time kill analysis; assay type: functional, organism-based; method in brief: as §1
[16] = tested on: Oryctolagus cuniculus; assay: Cmin in methicillin-resistant Staphylococcus epidermidis 375 infected rabbit at 60 mg/kg, iv; settings: in vivo
[17] = tested on: Staphylococcus epidermidis; assay: Bactericidal activity against methicillin-resistant Staphylococcus epidermidis 375 at 2 times MIC after 24 hrs by time kill analysis; assay type: functional, organism-based; method in brief: as §1
[18] = tested on: Staphylococcus epidermidis; assay: Bactericidal activity against glycopeptide-intermediate Staphylococcus epidermidis NRS6 at 2 times MIC after 24 hrs by time kill analysis; assay type: functional, organism-based
Method in brief: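 Time-kill in CAMHB with a starting inoculum of 5 × 10^5 to 1 × 10^6 CFU/ml from an overnight culture. […] Viable counts at 0, 4 and 24 h, with carryover handled by dilution. Bactericidal was defined as a ≥3-log10 CFU/ml fall at 24 h versus the inoculum. Run in duplicate.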

[19] = tested on: Oryctolagus cuniculus; assay: Cmin in rabbit at 10 mg/kg/day, iv; assay type: ADME, organism-based; set-up: route intravenous; settings: in vivo
Method in brief: (§3)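 Rabbits given drug i.v. over 15 min by computer-controlled infusion pump, designed to reproduce human serum PK (6 or 10 mg/kg/day human-equivalent regimens). Mean trough and Cmax measured in serum.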

[20] = Cmax in rabbit at 10 mg/kg/day, iv; assay type: ADME, organism-based, Oryctolagus cuniculus; set-up: dose 10 mg/kg/day, route intravenous; settings: in vivo; method in brief: as §3
[21] = tested on: Staphylococcus epidermidis; assay: Antimicrobial activity against methicillin-resistant Staphylococcus epidermidis 375 in acute infective endocarditis rabbit model assessed as sterile vegetation level at 6 mg/kg/day, iv after 48 hrs; assay type: functional; method in brief: as §2
[22] = tested on: Staphylococcus epidermidis; assay: Antimicrobial activity against methicillin-resistant Staphylococcus epidermidis 375 in acute infective endocarditis rabbit model assessed as sterile vegetation level at 10 mg/kg/day, iv after 48 hrs; assay type: functional; method in brief: as §2
[23] = tested on: Staphylococcus epidermidis; assay: Antimicrobial activity against glycopeptide-intermediate Staphylococcus epidermidis NRS6 in acute infective endocarditis rabbit model assessed as sterile vegetation level at 6 mg/kg/day, iv after 48 hrs; assay type: functional
Method in brief: (§4)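 New Zealand White rabbits (2 kg) with catheter-induced aortic valve endocarditis were infected i.v. with 1 ml of about 1 × 10^9 CFU/ml 48 h after catheter placement. Dosing started 48 h after infection by computer-controlled i.v. infusion simulating human PK, given over 15 min for 48 h. Animals were killed after 6 half-lives. Vegetations were cultured and reported as log10 CFU/g. Sterile meant no growth, including 1-week broth culture. 15 to 17 animals per arm.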

[24] = tested on: Staphylococcus epidermidis; assay: Antimicrobial activity against glycopeptide-intermediate Staphylococcus epidermidis NRS6 in acute infective endocarditis rabbit model assessed as sterile vegetation level at 10 mg/kg/day, iv after 48 hrs; assay type: functional; method in brief: as §4
[25] = tested on: Staphylococcus epidermidis; assay: Antimicrobial activity against methicillin-resistant Staphylococcus epidermidis 375 in acute infective endocarditis rabbit model assessed as bacterial titer per gram of vegetation at 6 mg/kg/day, iv after 48 hrs; assay type: functional; method in brief: as §2
[26] = tested on: Staphylococcus epidermidis; assay: Antimicrobial activity against glycopeptide-intermediate Staphylococcus epidermidis NRS6 in acute infective endocarditis rabbit model assessed as bacterial titer per gram of vegetation at 6 mg/kg/day, iv after 48 hrs; assay type: functional; method in brief: as §4
[27] = tested on: Staphylococcus epidermidis; assay: Antimicrobial activity against methicillin-resistant Staphylococcus epidermidis 375 in acute infective endocarditis rabbit model assessed as bacterial titer per gram of vegetation at 10 mg/kg/day, iv after 48 hrs; assay type: functional; method in brief: as §2
[28] = tested on: Staphylococcus epidermidis; assay: Antimicrobial activity against glycopeptide-intermediate Staphylococcus epidermidis NRS6 in acute infective endocarditis rabbit model assessed as bacterial titer per gram of vegetation at 10 mg/kg/day, iv after 48 hrs; assay type: functional; method in brief: as §4
[29] = tested on: Staphylococcus epidermidis; assay: Antimicrobial activity against methicillin-resistant Staphylococcus epidermidis isolates; assay type: functional
[30] = Cmax in rabbit at 10 mg/kg, iv; settings: in vivo

Compound: CN[C@H](CC(C)C)C(=O)N[C@H]1C(=O)N[C@@H](CC(N)=O)C(=O)N[C@H]2C(=O)N[C@H]3C(=O)N[C@H](C(=O)N[C@H](C(=O)O)c4cc(O)cc(O)c4-c4cc3ccc4O)[C@H](O)c3ccc(c(Cl)c3)Oc3cc2cc(c3O[C@@H]2O[C@H](CO)[C@@H](O)[C@H](O)[C@H]2O[C@H]2C[C@](C)(N)[C@H](O)[C@H](C)O2)Oc2ccc(cc2Cl)[C@H]1O [VANCOMYCIN]
- MBC [1]: 4 µg/mL (≈ 2.76 µM)
- MBC [2]: 16 µg/mL (≈ 11 µM)
- MIC [2]: 8 µg/mL (≈ 5.52 µM)
- Activity [3]: Active
- Activity [4]: Active
- fold change (FC) [5]: 2.8
- Activity [6]: 19%
- Activity [7]: 33%
- Activity [8]: 0%
- log10cfu [9]: 2
- log10cfu [10]: 7.1
- log10cfu [11]: 2
- Activity [12]: Active
- Activity [13]: Active
- Activity [14]: Active
- Activity [15]: Active
- Cmin [16]: 20 µg/mL

Compound: CCCCCCCCCC(=O)N[C@@H](Cc1c[nH]c2ccccc12)C(=O)N[C@H](CC(N)=O)C(=O)N[C@@H](CC(=O)O)C(=O)N[C@@H]1C(=O)NCC(=O)N[C@@H](CCCN)C(=O)N[C@@H](CC(=O)O)C(=O)N[C@H](C)C(=O)N[C@@H](CC(=O)O)C(=O)NCC(=O)N[C@H](CO)C(=O)N[C@@H]([C@H](C)CC(=O)O)C(=O)N[C@@H](CC(=O)c2ccccc2N)C(=O)O[C@@H]1C
- MBC [1]: 1 µg/mL (≈ 0.617 µM)
- MIC [1]: 0.5 µg/mL (≈ 0.309 µM)
- MBC [2]: 4 µg/mL (≈ 2.47 µM)
- MIC [2]: 2 µg/mL (≈ 1.23 µM)
- Activity [17]: Active
- Activity [18]: Active
- Cmin [19]: 18.04 µg/mL
- Cmax [20]: 146 µg/mL
- Activity [21]: 60%
- Activity [22]: 73%
- Activity [23]: 6%
- Activity [24]: 0%
- log10cfu [25]: 0
- log10cfu [26]: 3.7
- log10cfu [27]: 0
- log10cfu [28]: 3.9
- MIC [29]: ≥ 2 µg/mL
- Cmax [30]: 146 µg/mL

Compound: CO[C@H]1/C=C/O[C@@]2(C)Oc3c(C)c(O)c4c(O)c(c(/C=N/N5CCN(C)CC5)c(O)c4c3C2=O)NC(=O)/C(C)=C\C=C\[C@H](C)[C@H](O)[C@@H](C)[C@@H](O)[C@@H](C)[C@H](OC(C)=O)[C@@H]1C [RIFAMPIN]
- MBC [2]: > 0.25 µg/mL
- MIC [2]: 0.008 µg/mL (≈ 0.00972 µM)

Compound: GENTAMICIN
- MIC [2]: 64 µg/mL
